Experimental findings from ChEMBL document CHEMBL1157544, “New benzophenone-derived bisphosphonium salts as leishmanicidal leads targeting mitochondria through inhibition of respiratory complex II” (2010) are described below.

Broadly, the LC50 is the concentration lethal to half of the exposed cells or organisms. Low values mean greater toxicity, high ones lower toxicity.

Active and inactive are the calls of the source. The calls are words filed in the database; no cut-off is given here.

The subject of one assay is Leishmania pifanoi. Nature of the assay: Antileishmanial activity against Leishmania pifanoi MHOM/VE/60/Ltrod after 96 hrs by MTT assay. Type of assay: functional. In short, it runs like this: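 Axenic amastigotes harvested at late exponential phase, washed twice in HBSS plus 10 mM D-glucose (pH 7.2) and set at 2 × 10^7 cells/mL. Drug exposure 4 h at 32 °C, then washed. Regrowth 96 h at 32 °C in growth medium without phenol red, followed by MTT (1 mg/mL) reduction for 2 h at 32 °C. LC50 taken from sigmoidal curves; triplicates ± SD.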
(In general: Formazan colour is commonly taken as a measure of viable cells.)

Assay [1] relates to Leishmania donovani. Nature of the assay: Antileishmanial activity against Leishmania donovani MHOM/SC/00/1S-2D promastigotes after 48 hrs by MTT assay. It counts as functional. The procedure, abridged:
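Late-exponential promastigotes washed twice in HBSS plus 10 mM D-glucose (pH 7.2) and resuspended at 2 × 10^7 cells/mL. Drug exposure 4 h at 25 °C, then cells washed to remove unbound drug. Regrowth 48 h at 25 °C in growth medium without phenol red, followed by MTT (1 mg/mL) reduction for 2 h at 25 °C. LC50 taken from sigmoidal inhibition curves; mean of triplicates ± SD.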

In assay [2] the test system is Leishmania donovani. Nature of the assay: Antileishmanial activity against Leishmania donovani MHOM/SC/00/1S-2D promastigotes assessed as rhodamine 123 accumulation at LC50 by mitochondrial membrane potential assay. Type of assay: functional. In short, it runs like this:
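Promastigotes held overnight in growth medium with each compound at its LC50, then loaded with 0.3 μg/mL rhodamine 123. Dye uptake measured by flow cytometry (ex 488/em 525 nm) and expressed as percent of untreated cells. 1 mM KCN used as the fully depolarized control.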

In assay [3] the test system is Leishmania donovani. Nature of the assay: Antileishmanial activity against digitonized Leishmania donovani MHOM/SC/00/1S-2D promastigotes assessed as restoration of oxygen consumption at 16 uM in presence of TMPD-ascorbate. It counts as functional. The procedure, abridged: (§1)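 Clark electrode at 25 °C. Promastigotes at 10^8 cells/mL in respiration buffer with 5 mM succinate and 1 mg/mL fatty-acid-free BSA. Cells permeabilized with 60 μM digitonin, then 100 μM ADP added for state 3. After a steady rate, compound added, then 10 μM FCCP, 0.1 mM TMPD + 1.7 mM ascorbate, 6.7 mM α-glycerophosphate, 2 mM malonate or 1 μM antimycin A. Rates taken from trace slopes.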

Assay [4] relates to Leishmania donovani. Nature of the assay: Antileishmanial activity against Leishmania donovani MHOM/SC/00/1S-2D promastigotes assessed as plasma membrane integrity at 25 uM. Type of assay: functional, organism-based. In short, it runs like this:
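SYTOX green uptake. Promastigotes (2 × 10^7/mL) in HBSS-Glc were preincubated with 1 μM dye before compound was added. Fluorescence read at ex 485/em 520 nm. Full permeation was defined by 0.1% Triton X-100.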

Assay [5] concerns Leishmania donovani. Nature of the assay: Decrease in intracellular ATP level in Leishmania donovani MHOM/SC/00/1S-2D promastigotes assessed as luminescence at 0.6 to 8 uM. Type of assay: functional, organism-based. In short, it runs like this:
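3-Luc promastigotes expressing cytoplasmic firefly luciferase, 2 × 10^7/mL in HBSS-Glc, loaded with 25 μM DMNPE-luciferin (final). Compound added at the luminescence plateau, counted as time zero and 100%. Luminescence recorded 80 min, averaged every 4 s, and normalized to untreated parasites.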

Assay [6] relates to Leishmania donovani. Nature of the assay: Antileishmanial activity against Leishmania donovani MHOM/SC/00/1S-2D promastigotes assessed as inhibition of proliferation at 5 um after 4 hrs. Type of assay: functional. In short, it runs like this:
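Promastigotes washed into HBSS-Glc pH 7.2 at 2 × 10^7 cells/mL and exposed to drug for 4 h at 25 °C. Cells then washed and left to grow 48 h at 25 °C in growth medium without phenol red. Growth read by MTT reduction (1 mg/mL, 2 h). Triplicate samples.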

For assay [7], the system named is Leishmania donovani. Nature of the assay: Induction of morphological changes in Leishmania donovani MHOM/SC/00/1S-2D promastigotes assessed as mitochondrial kinetoplast at 5 uM after 4 hrs. Type of assay: functional, organism-based. In short, it runs like this:
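Promastigotes treated 4 h under the standard conditions, washed in PBS and fixed in 5% glutaraldehyde. Post-fixed in 2.5% OsO4 for 1 h, dehydrated through graded ethanol and propylene oxide, embedded in Epon 812 and imaged by transmission electron microscopy.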

For assay [8], the system named is Leishmania donovani. Nature of the assay: Antileishmanial activity against digitonized Leishmania donovani MHOM/SC/00/1S-2D promastigotes assessed as inhibition of oxygen consumption at 16 uM. Type of assay: functional, organism-based. In short, it runs like this:
as §1

For assay [9], the system named is Leishmania donovani. Nature of the assay: Antileishmanial activity against digitonized Leishmania donovani MHOM/SC/00/1S-2D promastigotes assessed as inhibition of oxygen consumption at 16 uM in presence of FCCP mitochondrial uncoupler. It counts as functional, organism-based. The procedure, abridged: as §1
Assay [10] concerns Leishmania donovani. Nature of the assay: Antileishmanial activity against digitonized Leishmania donovani MHOM/SC/00/1S-2D promastigotes assessed as restoration of oxygen consumption at 16 uM in presence of alpha-glycerophosphate. It counts as functional, organism-based. The procedure, abridged: as §1
Assay [11] relates to Leishmania donovani. Nature of the assay: Induction of apoptosis in Leishmania donovani MHOM/SC/00/1S-2D promastigotes assessed as apoptotic cells at 15 uM propidium iodide fluorescence cytofluorometry. It counts as functional. The procedure, abridged:
(§2)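 Promastigotes incubated overnight with the compound, then stained with 50 μg/mL propidium iodide. The sub-G1 peak was measured by flow cytometry. 15 μM miltefosine under identical conditions served as the positive control.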

The subject of assay [12] is Leishmania donovani. Nature of the assay: Induction of apoptosis in Leishmania donovani MHOM/SC/00/1S-2D promastigotes assessed as apoptotic cells at 1 uM propidium iodide fluorescence cytofluorometry. Type of assay: functional. In short, it runs like this:
as §2

The test system of assay [13] is Leishmania donovani. Nature of the assay: Induction of apoptosis in Leishmania donovani MHOM/SC/00/1S-2D promastigotes assessed as apoptotic cells at 2.5 uM propidium iodide fluorescence cytofluorometry. It counts as functional. The procedure, abridged: as §2

As to `O=C(c1ccc(C[P+](c2ccccc2)(c2ccccc2)c2ccccc2)cc1)c1ccc(C[P+](c2ccccc2)(c2ccccc2)c2ccccc2)cc1.[Br-].[Br-]`, the LC50 with Leishmania pifanoi turned out to be 1.53 µM; with Leishmania donovani [1] it was 2.73 µM. In the assay on Leishmania donovani [2], the Activity was found to be 67.25%.

As to `C[P+](C)(C)Cc1ccc(C(=O)c2ccc(C[P+](C)(C)C)cc2)cc1`, the LC50 with Leishmania pifanoi and in the assay with Leishmania donovani [1] was > 50 µM each time.

`CC[P+](CC)(Cc1ccc(C(=O)c2ccc(C[P+](CC)(CC)c3ccccc3)cc2)cc1)c1ccccc1`: the LC50 with Leishmania pifanoi and in the assay with Leishmania donovani [1] was > 50 µM each time.

Take `O=C(c1ccc(C[P+](c2ccco2)(c2ccco2)c2ccco2)cc1)c1ccc(C[P+](c2ccco2)(c2ccco2)c2ccco2)cc1`: the LC50 in the assay on Leishmania pifanoi is > 50 µM; in the assay on Leishmania donovani [1] it was 18.1 µM.

Consider `CC[P+](Cc1ccc(C(=O)c2ccc(C[P+](CC)(c3ccccc3)c3ccccc3)cc2)cc1)(c1ccccc1)c1ccccc1.[Br-].[Br-]`, for which the LC50 was 14 µM in the assay with Leishmania pifanoi and 6.9 µM in the assay with Leishmania donovani [1]. Further, in the assay on Leishmania donovani [2], the Activity is reported as 100%.

On to `O=C(c1ccc(C[P+](c2ccccc2)(C2CCCCC2)C2CCCCC2)cc1)c1ccc(C[P+](c2ccccc2)(C2CCCCC2)C2CCCCC2)cc1.[Br-].[Br-]`, for which the results for the LC50 in the assay with Leishmania pifanoi and with Leishmania donovani [1] were 1.45 µM and 2.1 µM, respectively. In the assay on Leishmania donovani [2], the Activity was 83.12%.

In the case of `CCC[P+](CCC)(CCC)Cc1ccc(C(=O)c2ccc(C[P+](CCC)(CCC)CCC)cc2)cc1`, the LC50 in the assay with Leishmania pifanoi and with Leishmania donovani [1] was > 50 µM throughout.

On to `CC(C)[P+](Cc1ccc(C(=O)c2ccc(C[P+](C(C)C)(C(C)C)C(C)C)cc2)cc1)(C(C)C)C(C)C`, for which the LC50 in the assay with Leishmania pifanoi and with Leishmania donovani [1] was > 50 µM each time.

As to `C[P+](Cc1ccc(C(=O)c2ccc(C[P+](C)(c3ccccc3)c3ccccc3)cc2)cc1)(c1ccccc1)c1ccccc1.[Br-].[Br-]`, the LC50 in the assay on Leishmania pifanoi stood at 1.64 µM; in the assay with Leishmania donovani [1], 19.3 µM. Further, the Activity in the assay with Leishmania donovani [2] was 100%.

Take `CC[P+](CC)(CC)Cc1ccc(C(=O)c2ccc(C[P+](CC)(CC)CC)cc2)cc1`: the LC50 in the assay with Leishmania pifanoi and in the assay with Leishmania donovani [1] was > 50 µM throughout.

In the case of `CCCCCCCCCCCCCCCCOP(=O)([O-])OCC[N+](C)(C)C` [MILTEFOSINE], the LC50 with Leishmania pifanoi was determined as 26.3 µM; in the assay with Leishmania donovani [1], 12.5 µM. In addition, in the assay with Leishmania donovani [2], the Activity was 75%.

As for `CCCCCCCC[P+](CCCCCCCC)(CCCCCCCC)Cc1ccc(C(=O)c2ccc(C[P+](CCCCCCCC)(CCCCCCCC)CCCCCCCC)cc2)cc1.[Br-].[Br-]`, the LC50 was found to be 1.37 µM with Leishmania pifanoi and 5.66 µM in the assay on Leishmania donovani [1]. Besides, the Activity in the assay on Leishmania donovani [2] was 10.8%.

As for `O=C(c1ccc(C[P+](c2ccccc2)(c2ccccc2)c2ccccn2)cc1)c1ccc(C[P+](c2ccccc2)(c2ccccc2)c2ccccn2)cc1.[Br-].[Br-]`, the LC50 in the assay on Leishmania pifanoi is 2.58 µM; with Leishmania donovani [1], 3.03 µM. Also, the Activity with Leishmania donovani [2] turned out to be 100%.

With `CCCCC[P+](CCCCC)(CCCCC)Cc1ccc(C(=O)c2ccc(C[P+](CCCCC)(CCCCC)CCCCC)cc2)cc1.[Br-].[Br-]`, the Activity is 50% with Leishmania donovani [3]; 48% with Leishmania donovani [2]; 24.9% in the assay with Leishmania donovani [11]; 22.1% in the assay on Leishmania donovani [12]; 34.5% in the assay on Leishmania donovani [13]. Further, the figures for the LC50 with Leishmania pifanoi and in the assay on Leishmania donovani [1] were 0.97 µM and 1.09 µM, respectively. Moreover, in the assay with Leishmania donovani [4], the outcome was inactive. Further, the outcome in the assay on Leishmania donovani [5], in the assay on Leishmania donovani [7], in the assay on Leishmania donovani [8], in the assay on Leishmania donovani [9] and in the assay on Leishmania donovani [10] was Active. Also, the “inhibition (INH)” value in the assay on Leishmania donovani [6] was 80%.

On to `O=C(c1ccc(C[P+](C2CCCCC2)(C2CCCCC2)C2CCCCC2)cc1)c1ccc(C[P+](C2CCCCC2)(C2CCCCC2)C2CCCCC2)cc1.[Br-].[Br-]`, for which the results for the LC50 with Leishmania pifanoi and with Leishmania donovani [1] were 1.67 µM and 3.3 µM, respectively. The Activity with Leishmania donovani [2] is on record as 42%.

Regarding `CCCC[P+](CCCC)(CCCC)Cc1ccc(C(=O)c2ccc(C[P+](CCCC)(CCCC)CCCC)cc2)cc1`, the LC50 in the assay on Leishmania pifanoi and with Leishmania donovani [1] was > 50 µM throughout.

On to `CC(C)C[P+](Cc1ccc(C(=O)c2ccc(C[P+](CC(C)C)(CC(C)C)CC(C)C)cc2)cc1)(CC(C)C)CC(C)C`, for which the LC50 in the assay with Leishmania pifanoi and in the assay with Leishmania donovani [1] was > 50 µM each time.

Regarding `Cc1ccccc1[P+](Cc1ccc(C(=O)c2ccc(C[P+](c3ccccc3)(c3ccccc3)c3ccccc3C)cc2)cc1)(c1ccccc1)c1ccccc1.[Br-].[Br-]`, the LC50 with Leishmania pifanoi was 1.51 µM; in the assay with Leishmania donovani [1], 1.9 µM. In the assay with Leishmania donovani [2], the Activity was 55.75%.

Regarding `C[P+](C)(Cc1ccc(C(=O)c2ccc(C[P+](C)(C)c3ccccc3)cc2)cc1)c1ccccc1`, the LC50 with Leishmania pifanoi and in the assay with Leishmania donovani [1] was > 50 µM throughout.

Consider `Cc1ccc([P+](Cc2ccc(C(=O)c3ccc(C[P+](c4ccccc4)(c4ccccc4)c4ccc(C)cc4)cc3)cc2)(c2ccccc2)c2ccccc2)cc1.[Br-].[Br-]`, for which the results for the LC50 with Leishmania pifanoi and with Leishmania donovani [1] were 1.38 µM and 1.2 µM, respectively. Moreover, in the assay on Leishmania donovani [2], the Activity was found to be 53.25%.
